pIC50: −log10 of the molar value.
molecular target: T1, Glucagon receptor (Homo sapiens, UniProt P47871); assay: Compound was evaluated for its binding affinity towards cloned human Glucagon receptor in BHK cells; type: cell-based
Procedure, shortened: (§1)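 Competition binding on plasma membranes (0.5 μg protein/well) from BHK cells stably expressing recombinant human glucagon receptor, selected with 0.5 mg/mL G-418. Nonspecific binding with 10⁻⁶ M glucagon. Filtration, gamma counting; IC50 mean ± SD, n = 2.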

T1 sequence (P47871 whole entry): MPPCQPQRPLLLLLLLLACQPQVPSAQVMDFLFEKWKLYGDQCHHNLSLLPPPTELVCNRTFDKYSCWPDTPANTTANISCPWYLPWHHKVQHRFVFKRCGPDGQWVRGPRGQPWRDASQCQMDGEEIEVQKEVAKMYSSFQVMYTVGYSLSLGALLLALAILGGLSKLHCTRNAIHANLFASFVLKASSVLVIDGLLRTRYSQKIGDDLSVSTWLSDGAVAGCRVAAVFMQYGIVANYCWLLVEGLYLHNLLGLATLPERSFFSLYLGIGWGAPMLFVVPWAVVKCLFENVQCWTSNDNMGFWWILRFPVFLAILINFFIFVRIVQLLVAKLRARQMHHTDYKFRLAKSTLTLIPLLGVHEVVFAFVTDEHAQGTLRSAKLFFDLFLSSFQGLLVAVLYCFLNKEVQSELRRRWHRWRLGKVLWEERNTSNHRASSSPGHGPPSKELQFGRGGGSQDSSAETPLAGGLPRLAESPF

pIC50 | SMILES
4.70 | O=C(CSc1nc2ccccc2[nH]1)c1ccc(O)c(O)c1

molecular target: T1, Glucagon receptor; assay: Binding affinity towards cloned human glucagon receptor in BHK cells.; type: cell-based; procedure, shortened: as §1

SMILES | pIC50
O=C(CSc1nc2ccccc2[nH]1)c1cc(O)cc(O)c1 | < 3.30
O=C(CSc1nc2ccccc2[nH]1)c1ccc(O)cc1 | < 4.22
O=C(CSc1nc(-c2ccccc2)c(-c2ccccc2)[nH]1)c1ccc(O)c(O)c1 | 3.74
COc1ccc(C(=O)CSc2nc3ccccc3[nH]2)cc1OC | < 3.30
COC(=O)c1cccc(COc2ccc3[nH]c(SCC(=O)c4ccc(O)c(Cl)c4)nc3c2)c1 | 5.04
O=C(CSc1nnc(-c2ccccc2)[nH]1)c1ccc(O)c(O)c1 | 4.26
Oc1ccc(C(O)CSc2nc3ccccc3[nH]2)cc1Cl (stereo not drawn) | < 3.30
O=C(CSc1nc2ccccc2s1)c1ccc(O)c(O)c1 | 4.14
O=C(O)c1cccc(C(=O)CSc2nc3ccccc3[nH]2)c1 | < 3.30
COc1cc(C(=O)CSc2nc3ccccc3[nH]2)ccc1O | 4.39
O=C(CSc1nc2ccccc2[nH]1)c1ccccc1 | < 3.30
O=C(CSc1ccc2ccccc2n1)c1ccc(O)c(O)c1 | 3.80
O=C(CSc1nc2ccccc2o1)c1ccc(O)c(O)c1 | 3.60
O=C(CSc1nc2ccccc2[nH]1)c1cccc(O)c1 | 3.42
O=C(CSc1nc2ccccc2[nH]1)c1ccc(Cl)c(Cl)c1 | < 3.30
Cn1c(SCC(=O)c2ccc(O)c(O)c2)nc2ccccc21 | < 3.30
O=C(CSc1nc2ccc([N+](=O)[O-])cc2[nH]1)c1ccc(O)c(O)c1 | 4.26
O=C(O)c1ccc(C(=O)CSc2nc3ccccc3[nH]2)cc1 | < 3.30
O=C(CSc1ncc[nH]1)c1ccc(O)c(O)c1 | < 3.30
CC(C)(C)c1ccc2nc(SCC(=O)c3ccc(O)c(O)c3)[nH]c2c1 | 5.27
Oc1ccc(/C(CSc2nc3ccccc3[nH]2)=N\OCc2ccccc2)cc1Cl | < 3.30

Results, then the molecule that gave them:

pIC50 | SMILES
< 3.30 | CCCC(Sc1nc2ccccc2[nH]1)C(=O)c1ccc(O)c(O)c1 (stereo not drawn)
3.70 | O=C(CSc1nc2ccccc2[nH]1)c1ccc(O)c(C(=O)O)c1
4.38 | COc1ccc2[nH]c(SCC(=O)c3ccc(O)c(O)c3)nc2c1
4.70 | O=C(CSc1nc2cc(Cl)c(Cl)cc2[nH]1)c1ccc(O)c(O)c1
< 3.30 | CO/N=C(/CSc1nc2ccccc2[nH]1)c1ccc(O)c(Cl)c1
4.02 | O=C(O)c1cccc(COc2ccc3[nH]c(SCC(=O)c4ccc(O)c(O)c4)nc3c2)c1
< 3.30 | O=C(CCCSc1nc2ccccc2[nH]1)c1ccc(O)c(O)c1
4.92 | O=C(CSc1nc2ccccc2[nH]1)c1ccc(O)c(Cl)c1
4.80 | COC(=O)c1cccc(COc2ccc3[nH]c(SCC(=O)c4ccc(O)c(O)c4)nc3c2)c1
< 3.30 | O/N=C(/CSc1nc2ccccc2[nH]1)c1ccc(O)c(Cl)c1
4.74 | O=C(CSc1nc2cc(OCc3ccccc3)ccc2[nH]1)c1ccc(O)c(O)c1

Reference: ChEMBL document CHEMBL1131430, “Discovery and structure-activity relationship of the first non-peptide competitive human glucagon receptor antagonists” (J Med Chem, 1998)
